In ChEMBL document CHEMBL1649355, “Synthesis and biological evaluation of novel 2,4-disubstituted-1,3-thiazoles as anti-Candida spp. agents” (2011):
Converted amounts (≈) assume the structure as drawn.

How the values were obtained:
Candida albicans [1] = assay: Antifungal activity against Candida albicans after 24 hrs by broth microdilution method
[Candida] sake [2] = Antifungal activity against Candida sake after 24 hrs by broth microdilution method; settings: Fermentozyma sake
Nakaseomyces glabratus [3] = assay: Antifungal activity against Candida glabrata after 24 hrs
Pichia kudriavzevii [4] = assay: Antifungal activity against Candida krusei after 24 hrs by broth microdilution method
Candida tropicalis [5] = assay: Antifungal activity against Candida tropicalis after 24 hrs by broth microdilution method
[Candida] sake [6] = Antifungal activity against Candida sake after 24 hrs by MTT assay; type: functional; settings: Fermentozyma sake
Procedure, shortened: (§1)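 Broth microdilution in Sabouraud dextrose broth per NCCLS guidance, tested against clinical Candida isolates (20 strains across species). Compounds dissolved in DMSO and serially diluted to final concentrations of 0.125–256. Inoculum 10³/mL. Each plate carried fungus-only and medium-only controls. Incubated 24 h at 37 °C. MIC reported as range per species.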

Pichia kudriavzevii [7] = assay: Antifungal activity against Candida krusei after 24 hrs by MTT assay; type: functional
Procedure, shortened: as §1

Nakaseomyces glabratus [8] = assay: Antifungal activity against Candida glabrata after 24 hrs by MTT assay; type: functional
Procedure, shortened: as §1

Candida tropicalis [9] = assay: Antifungal activity against Candida tropicalis after 24 hrs by MTT assay; type: functional
Procedure, shortened: as §1

Candida albicans [10] = assay: Antifungal activity against Candida albicans after 24 hrs by MTT assay; type: functional
Procedure, shortened: as §1

Row | Compound | MIC (Candida albicans [1]) [µg/mL] | MIC ([Candida] sake [2]) [µg/mL] | MIC (Nakaseomyces glabratus [3]) [µg/mL] | MIC (Pichia kudriavzevii [4]) [µg/mL] | MIC (Candida tropicalis [5]) [µg/mL] | MIC ([Candida] sake [6]) [µg/mL] | MIC (Pichia kudriavzevii [7]) [µg/mL] | MIC (Nakaseomyces glabratus [8]) [µg/mL] | MIC (Candida tropicalis [9]) [µg/mL] | MIC (Candida albicans [10]) [µg/mL]
1 | Cc1ccc(-c2csc(N/N=C\c3ccco3)n2)cc1 | 0.5 (≈ 1.76 µM) | 16 (≈ 56.5 µM) | 4 (≈ 14.1 µM) | 32 (≈ 113 µM) | 64 (≈ 226 µM) | – | – | – | – | –
2 | COc1ccc(-c2csc(N/N=C\c3ccco3)n2)cc1 | 0.5 (≈ 1.67 µM) | 32 (≈ 107 µM) | 4 (≈ 13.4 µM) | 16 (≈ 53.4 µM) | 64 (≈ 214 µM) | – | – | – | – | –
3 | C/C(=N/Nc1nc(-c2ccc(C)cc2)cs1)c1ccco1 | 0.5 (≈ 1.68 µM) | 32 (≈ 108 µM) | 4 (≈ 13.5 µM) | 64 (≈ 215 µM) | 64 (≈ 215 µM) | – | – | – | – | –
4 | COc1ccc(-c2csc(N/N=C(/C)c3ccco3)n2)cc1 | 0.5 (≈ 1.6 µM) | 16 (≈ 51.1 µM) | 4 (≈ 12.8 µM) | 16 (≈ 51.1 µM) | 128 (≈ 408 µM) | – | – | – | – | –
5 | Cc1ccc(-c2csc(N/N=C\c3cccs3)n2)cc1 | 4 (≈ 13.4 µM) | 8 (≈ 26.7 µM) | 0.5 (≈ 1.67 µM) | 16 (≈ 53.4 µM) | 64 (≈ 214 µM) | – | – | – | – | –
6 | COc1ccc(-c2csc(N/N=C\c3cccs3)n2)cc1 | 0.125 (≈ 0.396 µM) | 32 (≈ 101 µM) | 0.5 (≈ 1.59 µM) | 64 (≈ 203 µM) | 128 (≈ 406 µM) | – | – | – | – | –
7 | C/C(=N/Nc1nc(-c2ccc(C)cc2)cs1)c1cccs1 | 0.5 (≈ 1.6 µM) | 32 (≈ 102 µM) | 2 (≈ 6.38 µM) | 32 (≈ 102 µM) | 128 (≈ 408 µM) | – | – | – | – | –
8 | COc1ccc(-c2csc(N/N=C(/C)c3cccs3)n2)cc1 | 0.125 (≈ 0.379 µM) | 32 (≈ 97.1 µM) | 2 (≈ 6.07 µM) | 64 (≈ 194 µM) | 8 (≈ 24.3 µM) | – | – | – | – | –
9 | C/C(=N/Nc1nc(-c2ccc(C)cc2)cs1)c1ccccn1 | 2 (≈ 6.48 µM) | 32 (≈ 104 µM) | 4 (≈ 13 µM) | 64 (≈ 208 µM) | 64 (≈ 208 µM) | – | – | – | – | –
10 | COc1ccc(-c2csc(N/N=C(/C)c3ccccn3)n2)cc1 | 0.5 (≈ 1.54 µM) | 32 (≈ 98.6 µM) | 8 (≈ 24.7 µM) | 16 (≈ 49.3 µM) | 64 (≈ 197 µM) | – | – | – | – | –
11 | Cc1ccc(-c2csc(N/N=C\c3cccnc3)n2)cc1 | 0.125 (≈ 0.425 µM) | 16 (≈ 54.4 µM) | 0.5 (≈ 1.7 µM) | 32 (≈ 109 µM) | 128 (≈ 435 µM) | – | – | – | – | –
12 | COc1ccc(-c2csc(N/N=C\c3cccnc3)n2)cc1 | 4 (≈ 12.9 µM) | 16 (≈ 51.5 µM) | 16 (≈ 51.5 µM) | 32 (≈ 103 µM) | 64 (≈ 206 µM) | – | – | – | – | –
13 | C/C(=N/Nc1nc(-c2ccc(C)cc2)cs1)c1cccnc1 | 0.5 (≈ 1.62 µM) | 16 (≈ 51.9 µM) | 2 (≈ 6.48 µM) | 64 (≈ 208 µM) | 16 (≈ 51.9 µM) | – | – | – | – | –
14 | COc1ccc(-c2csc(N/N=C(/C)c3cccnc3)n2)cc1 | 8 (≈ 24.7 µM) | 32 (≈ 98.6 µM) | 8 (≈ 24.7 µM) | 128 (≈ 395 µM) | 128 (≈ 395 µM) | – | – | – | – | –
15 | Cc1ccc(-c2csc(N/N=C\c3ccncc3)n2)cc1 | 0.5 (≈ 1.7 µM) | 32 (≈ 109 µM) | 4 (≈ 13.6 µM) | 128 (≈ 435 µM) | 64 (≈ 217 µM) | – | – | – | – | –
16 | COc1ccc(-c2csc(N/N=C\c3ccncc3)n2)cc1 | 0.125 (≈ 0.403 µM) | 32 (≈ 103 µM) | 0.5 (≈ 1.61 µM) | 16 (≈ 51.5 µM) | 16 (≈ 51.5 µM) | – | – | – | – | –
17 | C/C(=N/Nc1nc(-c2ccc(C)cc2)cs1)c1ccncc1 | 0.5 (≈ 1.62 µM) | 32 (≈ 104 µM) | 4 (≈ 13 µM) | 32 (≈ 104 µM) | 32 (≈ 104 µM) | – | – | – | – | –
18 | COc1ccc(-c2csc(N/N=C(/C)c3ccncc3)n2)cc1 | 0.5 (≈ 1.54 µM) | 16 (≈ 49.3 µM) | 4 (≈ 12.3 µM) | 128 (≈ 395 µM) | 32 (≈ 98.6 µM) | – | – | – | – | –
19 | Cc1ccc(-c2csc(N/N=C\c3cccc4ccccc34)n2)cc1 | 2 (≈ 5.82 µM) | 32 (≈ 93.2 µM) | 16 (≈ 46.6 µM) | 16 (≈ 46.6 µM) | 16 (≈ 46.6 µM) | – | – | – | – | –
20 | COc1ccc(-c2csc(N/N=C\c3cccc4ccccc34)n2)cc1 | 4 (≈ 11.1 µM) | 16 (≈ 44.5 µM) | 2 (≈ 5.56 µM) | 32 (≈ 89 µM) | 64 (≈ 178 µM) | – | – | – | – | –
21 | C/C(=N/Nc1nc(-c2ccc(C)cc2)cs1)c1ccc2ccccc2c1 | 2 (≈ 5.59 µM) | 16 (≈ 44.8 µM) | 0.5 (≈ 1.4 µM) | 32 (≈ 89.5 µM) | 4 (≈ 11.2 µM) | – | – | – | – | –
22 | COc1ccc(-c2csc(N/N=C(/C)c3ccc4ccccc4c3)n2)cc1 | 2 (≈ 5.36 µM) | 16 (≈ 42.8 µM) | 2 (≈ 5.36 µM) | 256 (≈ 685 µM) | 64 (≈ 171 µM) | – | – | – | – | –
23 | Cc1ccc(-c2csc(N/N=C\c3ccc4c(c3)OCO4)n2)cc1 | 0.125 (≈ 0.37 µM) | 8 (≈ 23.7 µM) | 4 (≈ 11.9 µM) | 64 (≈ 190 µM) | 16 (≈ 47.4 µM) | – | – | – | – | –
24 | COc1ccc(-c2csc(N/N=C\c3ccc4c(c3)OCO4)n2)cc1 | 0.5 (≈ 1.41 µM) | 8 (≈ 22.6 µM) | 4 (≈ 11.3 µM) | 64 (≈ 181 µM) | 64 (≈ 181 µM) | – | – | – | – | –
25 | Cc1ccc(-c2csc(N/N=C\c3c[nH]c4ccccc34)n2)cc1 | 0.125 (≈ 0.376 µM) | 32 (≈ 96.3 µM) | 4 (≈ 12 µM) | 32 (≈ 96.3 µM) | 64 (≈ 193 µM) | – | – | – | – | –
26 | COc1ccc(-c2csc(N/N=C\c3c[nH]c4ccccc34)n2)cc1 | 32 (≈ 91.8 µM) | 8 (≈ 23 µM) | 0.5 (≈ 1.44 µM) | 64 (≈ 184 µM) | 64 (≈ 184 µM) | – | – | – | – | –
27 | C/C(=N/Nc1nc(-c2ccc(C)cc2)cs1)c1cc2ccccc2oc1=O | – | – | – | – | – | 32 (≈ 85.2 µM) | 128 (≈ 341 µM) | 0.5 (≈ 1.33 µM) | 128 (≈ 341 µM) | 0.125 (≈ 0.333 µM)
28 | COc1ccc(-c2csc(N/N=C(/C)c3cc4ccccc4oc3=O)n2)cc1 | 2 (≈ 5.11 µM) | 32 (≈ 81.7 µM) | 2 (≈ 5.11 µM) | 32 (≈ 81.7 µM) | 2 (≈ 5.11 µM) | – | – | – | – | –
29 | Clc1ccccc1C(c1ccccc1)(c1ccccc1)n1ccnc1 [CLOTRIMAZOLE] | 2 (≈ 5.8 µM) | 16 (≈ 46.4 µM) | 2 (≈ 5.8 µM) | – | – | – | – | – | – | –
30 | OC(Cn1cncn1)(Cn1cncn1)c1ccc(F)cc1F [FLUCONAZOLE] | 4 (≈ 13.1 µM) | 32 (≈ 104 µM) | 4 (≈ 13.1 µM) | 8 (≈ 26.1 µM) | 4 (≈ 13.1 µM) | – | – | – | – | –
